Here are results for 2 molecules from PMC6178977 (Advanced functional materials, 2017).

Data set [1] concerns subcutaneous HCT-116 xenograft. Kind of data set: Tumor regression in subcutaneous HCT-116 xenograft model. In kind it is in vivo, mice.
Data set [2] deals with Colo 205 cells. Kind of data set: In vitro cytotoxicity, 72 h treatment. In kind it is cell-based. The conditions noted are these: Homo sapiens, COLO 205, 72 h.
The test system of data set [3] is HCT116 cells. Put plainly: In vitro cytotoxicity, 72 h treatment. In kind it is cell-based. The conditions noted are these: Homo sapiens, HCT-116, 72 h.
For data set [4] the following is noted: cited from earlier work.
A short description of data set [5]: Pyrene fluorescence assay. In kind it is physicochemical. Put shortly: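 Pyrene served as fluorescent probe across a dilution series of polypeptide or conjugate. The I₁/I₃ ratio (370−373 nm peak over 381−384 nm peak) was plotted against polypeptide concentration. CAC was taken from the sigmoidal transition, which reflects nanoparticle disassembly and release of pyrene into the aqueous phase.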

The term IC50 denotes the concentration that inhibits the measured activity by half. Turning to `Nc1ccn([C@@H]2O[C@H](CO)[C@@H](O)C2(F)F)c(=O)n1` [GEM, gemcitabine], the “tumor volume lower than PBS treated animals” value in data set [1] (12 days after treatment) is ~ 3 fold. This molecule gave a median survival time in data set [1] (HCT-116 xenograft, 25 mg.kg^−1 day 0, 2, 4, Kaplan–Meier, n=6) of 21 days. For the same molecule, the half-inhibitory concentration (IC50) in data set [2] worked out at 46.4 nM; in data set [3], 4.1 nM. Besides, the plasma half-life in data set [4] was ~ 10 minutes.

As for (VPGAG)160–(YG)6–(CGG)8 [ATBP], in data set [5], the “CAC (critical aggregation concentration)” value was 3.6 µM.
